Reference: article PMC8189251 (ACS chemical biology, 2021)

Experiments:
[1] = system: U2 snRNP; conditions: bypassed by an ATP-dependent rearrangement; cited from earlier work
[2] = system: U2 snRNA; assay: RNase H cleavage analysis of U2 snRNA accessibility in nuclear extract; type: biochemical, human; conditions: 1 μM, 10 minutes at 30°C
Outline: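 HeLa nuclear extract (40%), ATP-depleted 10 min at 30°C, in 60 mM potassium glutamate, 2 mM Mg acetate, 0.1 mg/mL tRNA, ±2 mM ATP, with test compound or DMSO, 10 min, 30°C. Oligos against U2 nt 24–38 or 32–46 (5 μM) were added for 15 min for endogenous RNase H cleavage, then DNase-removed. Read-out: primer extension (³²P primer, U2 97–117; MMLV RT, 53°C, 30 min), denaturing gel, phosphorimaging.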

[3] = biological target: T1, SF3B (Homo sapiens, UniProt O75533+Q7RTV0); type: biochemical; conditions: for splicing efficiency, first incubation at 30°C compared to 4°C before excess iHB: 1 μM inhibitor, then 100 μM iHB
[4] = biological target: T1, SF3B; conditions: cited from earlier work; for splicing products with inhibitor alone: 1 μM inhibitor alone in in vitro splicing reaction

CC[C@H](O)[C@@H](C)[C@H]1O[C@@H]1C[C@@](C)(O)/C=C/C=C(\C)[C@H]1OC(=O)C[C@H](O)CC[C@@](C)(O)[C@@H](OC(=O)N2CCN(C3CCCCCC3)CC2)/C=C/[C@@H]1C [E7107]
effect on U2 snRNPs ability to engage an oligo containing the branch sequence [1]: inhibits

CO[C@]1(C)C[C@@]2(CO2)[C@H](O)[C@@H](/C=C/C(C)=C/C[C@@H]2O[C@H](C)[C@H](NC(=O)/C=C\[C@H](C)OC(C)=O)C[C@@H]2C)O1 [SSA, spliceostatin A]
effect on ATP-dependent changes in U2 snRNA cleavage [2]: does not interfere
splicing efficiency, inhibitor incubated before excess iHB competitor ([3]; 1 μM inhibitor 10 min, then 100 μM iHB 10 min): greatly reduced
splicing products, inhibitor followed by DMSO ([3]; 1 μM inhibitor 10 min, then DMSO 10 min, 4°C): no splicing products
splicing efficiency, first incubation at 30°C compared to 4°C before excess iHB [3]: lower
off-rate ([3]; inferred from order of addition, not direct binding): very slow
splicing products with inhibitor alone [4]: not detected

CO[C@H]([C@@H](C)[C@H]1O[C@]1(C)C[C@H](C)/C=C/C=C(\C)[C@H]1O[C@@H](CC(=O)O)CC[C@@H]1C)[C@@H](C)O [compound 1, herboxidiene]
splicing efficiency, first incubation at 30°C compared to 4°C before excess iHB [3]: lower
splicing products with inhibitor alone [4]: not detected
IC50 ([4]; read-out: IC50 value for in vitro splicing, HeLa nuclear extract): 300 nM
